In brackets after ≈: the same amount, converted by molar mass. One block for each molecule: values may come before it. Activity calls are given as the source filed them. The calls are words filed in the database; no cut-off is given here.
Columns and labels:
[1] = target: T1, 2-amino-3-carboxymuconate-6-semialdehyde decarboxylase (Homo sapiens, UniProt Q8TDX5); test: Inhibition of human ACMSD expressed in Pichia pastoris using ACMS as substrate by coupled spectrophotometric assay
How it was run: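 Recombinant enzyme purified from Pichia pastoris; ACMS substrate generated in a pre-assay mix from 10 μM 3-hydroxyanthranilic acid by Ralstonia metallidurans 3-hydroxyanthranilate 3,4-dioxygenase, formation monitored at 360 nm. Enzyme and compound then added together; activity from initial rate of absorbance decrease minus a no-enzyme control. Serial dilutions, 1.0% DMSO throughout. IC50 from concentration–response curves, mean ± SD of three independent experiments.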
Target sequence in this assay (Q8TDX5 whole entry): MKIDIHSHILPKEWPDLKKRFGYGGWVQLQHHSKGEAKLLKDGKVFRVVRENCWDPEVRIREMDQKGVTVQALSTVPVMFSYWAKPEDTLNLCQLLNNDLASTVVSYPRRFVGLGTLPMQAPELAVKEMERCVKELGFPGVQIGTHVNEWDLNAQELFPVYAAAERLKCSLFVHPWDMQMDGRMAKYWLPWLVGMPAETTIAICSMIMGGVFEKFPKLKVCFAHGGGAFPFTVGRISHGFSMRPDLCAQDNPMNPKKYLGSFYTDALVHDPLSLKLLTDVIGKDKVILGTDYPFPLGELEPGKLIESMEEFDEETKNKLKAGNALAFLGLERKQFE

[2] = target: Kynurenine 3-monooxygenase (Rattus norvegicus, UniProt O88867); test: Inhibition of rat liver KMO using [3,5-3H]-kynurenine substrate
[3] = Drug uptake in mouse central nervous system at 5 mg/kg, po in presence of P-gp inhibitor Elacridar; format: ADME, organism-based; conditions: in vivo
[4] = Clearance in CD1 mouse at 0.5 mg/kg, iv measured up to 24 hrs post dose; format: ADME, organism-based; conditions: in vivo
How it was run: (§1)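 Mice given 0.5 mg/kg IV in saline containing 5% (v/v) DMSO and 20% (v/v) PEG400; blood pharmacokinetic parameters reported as means.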

[5] = Half life in CD1 mouse at 0.5 mg/kg, iv measured up to 24 hrs post dose; format: ADME, organism-based; conditions: in vivo; how it was run: as §1
[6] = AUClast in mouse blood at 5 mg/kg, po measured up to 8 hrs post dose; format: ADME, organism-based; design: time < 8 hr, dose 5 mg/kg, route oral
How it was run: (§2)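 Mice dosed orally at 5 mg/kg in 0.5% (w/v) HPMC in water with 5% (v/v) DMSO; blood, liver and kidney concentrations followed to 8 h. AUC0–8h given in h·ng/mL; parameters reported as means.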

[7] = AUClast in mouse kidney at 5 mg/kg, po measured up to 8 hrs post dose; format: ADME, organism-based; design: time < 8 hr, dose 5 mg/kg, route oral; how it was run: as §2
[8] = target: Voltage-gated inwardly rectifying potassium channel KCNH2 (Homo sapiens, UniProt Q12809); test: Displacement of red fluorescent channel ligand tracer from human ERG expressed in CHO cell membranes
How it was run: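 Fluorescence polarisation kit: membranes from CHO cells stably expressing hERG, with a red fluorescent high-affinity tracer; competitors detected by tracer displacement, seen as lowered polarisation. Final DMSO 1%; E-4031 reference.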

[9] = Oral bioavailability in CD1 mouse at 5 mg/kg measured up to 8 hrs after dose; format: ADME, organism-based; conditions: in vivo; how it was run: as §2
[10] = target: T2, Nuclear receptor subfamily 1 group I member 2 (Homo sapiens, UniProt O75469); test: Activity at PXR (unknown origin)
T2 sequence (O75469 whole entry): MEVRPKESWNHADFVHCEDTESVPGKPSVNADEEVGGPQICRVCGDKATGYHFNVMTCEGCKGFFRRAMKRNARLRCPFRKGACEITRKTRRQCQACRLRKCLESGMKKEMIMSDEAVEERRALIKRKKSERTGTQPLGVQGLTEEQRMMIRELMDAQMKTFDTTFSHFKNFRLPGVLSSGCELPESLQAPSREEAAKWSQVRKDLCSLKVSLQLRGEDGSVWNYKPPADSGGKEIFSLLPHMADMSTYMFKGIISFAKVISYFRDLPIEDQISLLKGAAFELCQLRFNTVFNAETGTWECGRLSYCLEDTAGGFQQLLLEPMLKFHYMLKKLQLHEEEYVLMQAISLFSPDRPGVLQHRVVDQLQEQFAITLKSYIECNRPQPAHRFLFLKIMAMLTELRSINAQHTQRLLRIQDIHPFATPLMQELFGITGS
How it was run: (§3)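 Eight-point serial dilutions tested in an in-house AlphaScreen-based nuclear receptor panel; activity derived from nonlinear regression curves.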

[11] = Apparent passive permeability from apical to basolateral side in MDCK2-MDR1 cells at 3 uM after 90 mins by LC-MS/MS analysis; format: ADME, cell-based, Canis lupus familiaris; conditions: dog, MDCK-MDR1
How it was run: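 MDCKII-MDR1 monolayers, HBSS transport medium pH 7.4; compound 3 μM for 90 min, run with and without a P-gp inhibitor, n = 3. Quantified by LC-MS/MS as analyte/internal-standard peak-area ratio; monolayer integrity checked with Lucifer yellow. Papp given in nm/sec, A>B.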

[12] = Solubility of compound in PBS buffer at pH 7.4 after 24 hrs by UV/vis-spectroscopic analysis; format: physicochemical
How it was run: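 Compound in PBS pH 7.4 with 1% DMSO mixed, incubated 24 h and vacuum-filtered; filtrate read by UV/vis and relative solubility calculated from summed readings against a standard. Reported in mg/mL.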

[13] = Tmax in CD1 mouse at 5 mg/kg, po measured up to 8 hrs post dose; format: ADME, organism-based; conditions: in vivo; how it was run: as §2
[14] = target: Cytochrome P450 2C19 (Homo sapiens, UniProt P33261); test: Inhibition of recombinant human CYP2C19 expressed in baculosomes expression system using fluorogenic-BOMCC as substrate by fluorescent homogeneous assay; format: ADME
How it was run: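 Recombinant CYP baculosomes with fluorogenic substrates, at concentrations below their Km; homogeneous fluorescence read-out, run in triplicate. IC50 classes: <1 μM potent, 1–10 μM moderate, >10 μM weak or none.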

[15] = Volume of distribution at steady state in CD1 mouse at 0.5 mg/kg, iv measured up to 24 hrs post dose; format: ADME, organism-based; conditions: in vivo, read-out: Vdss; how it was run: as §1
[16] = Cytotoxicity against mouse AML-12 cells assessed as reduction in cell viability after 4 hrs by celltiter-glo assay; format: cell-based; conditions: aml-12, 4 h
How it was run: (§4)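 HepG2 or AML12 cells, 5 × 10^3 per well, exposed to compound for 4 h at 37 °C. Viability read as ATP by CellTiter-Glo luminescence; tamoxifen control.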

[17] = AUClast in CD1 mouse at 0.5 mg/kg, iv measured up to 24 hrs post dose; format: ADME, organism-based; design: dose 0.5 mg/kg, time < 24 hr, route intravenous; conditions: in vivo; how it was run: as §1
[18] = system: HepG2; test: Cytotoxicity against human HepG2 cells assessed as reduction in cell viability after 4 hrs by celltiter-glo assay; format: cell-based; conditions: hepg2, 4 h; how it was run: as §4
[19] = Cmax in CD1 mouse at 5 mg/kg, po measured up to 8 hrs after dose; format: ADME, organism-based; design: dose 5 mg/kg, route oral; conditions: in vivo; how it was run: as §2
[20] = Drug uptake in mouse central nervous system at 5 mg/kg, po; format: ADME, organism-based; conditions: in vivo
[21] = AUClast in mouse liver at 5 mg/kg, po measured up to 8 hrs post dose; format: ADME, organism-based; design: dose 5 mg/kg, time < 8 hr, route oral; how it was run: as §2
[22] = organism: Homo sapiens; test: Activity at RXR (unknown origin); how it was run: as §3
[23] = organism: Homo sapiens; test: Activity at PPAR (unknown origin); how it was run: as §3
[24] = organism: Homo sapiens; test: Activity at TR (unknown origin); how it was run: as §3
[25] = target: T3, Bile acid receptor (Homo sapiens) (UniProt Q96RI1); test: Activity at FXR (unknown origin); how it was run: as §3
T3 sequence (whole entry): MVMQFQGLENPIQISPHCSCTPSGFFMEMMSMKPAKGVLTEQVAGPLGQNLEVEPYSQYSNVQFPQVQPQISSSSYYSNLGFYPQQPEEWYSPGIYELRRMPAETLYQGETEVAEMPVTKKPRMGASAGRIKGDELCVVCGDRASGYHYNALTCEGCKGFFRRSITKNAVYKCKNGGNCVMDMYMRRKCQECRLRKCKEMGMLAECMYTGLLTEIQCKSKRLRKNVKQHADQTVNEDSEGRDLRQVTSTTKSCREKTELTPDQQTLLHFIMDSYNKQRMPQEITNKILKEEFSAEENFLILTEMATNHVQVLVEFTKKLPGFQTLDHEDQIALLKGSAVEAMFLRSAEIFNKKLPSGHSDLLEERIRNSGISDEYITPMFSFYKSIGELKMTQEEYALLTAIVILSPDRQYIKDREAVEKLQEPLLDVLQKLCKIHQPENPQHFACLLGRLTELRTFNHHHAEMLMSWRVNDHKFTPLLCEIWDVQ

[26] = target: T4, Vitamin D3 receptor (Homo sapiens) (UniProt P11473); test: Activity at VDR (unknown origin); how it was run: as §3
T4 sequence (whole entry): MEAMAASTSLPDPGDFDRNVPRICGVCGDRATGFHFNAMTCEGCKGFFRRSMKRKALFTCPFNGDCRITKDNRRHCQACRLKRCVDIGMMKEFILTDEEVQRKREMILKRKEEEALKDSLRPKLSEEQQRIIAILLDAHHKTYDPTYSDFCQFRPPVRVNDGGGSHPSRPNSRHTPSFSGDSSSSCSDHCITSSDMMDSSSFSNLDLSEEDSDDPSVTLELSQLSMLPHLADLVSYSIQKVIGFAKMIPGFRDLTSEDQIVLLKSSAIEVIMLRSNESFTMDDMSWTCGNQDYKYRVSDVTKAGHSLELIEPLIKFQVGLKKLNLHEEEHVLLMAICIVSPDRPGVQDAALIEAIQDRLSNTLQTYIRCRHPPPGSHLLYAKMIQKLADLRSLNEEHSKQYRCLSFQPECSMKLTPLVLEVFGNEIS

[27] = target: T1, 2-amino-3-carboxymuconate-6-semialdehyde decarboxylase; test: Inhibition of ACMSD in human primary hepatocytes assessed as increase in intracellular NAD+ levels at 5 uM after 48 hrs by NAD/NADH-Glo assay; format: cell-based
Target sequence in this assay (Q8TDX5 whole entry, looked up): as the sequence (Q8TDX5 whole entry) above

[28] = target: T5, Glucocorticoid receptor (Homo sapiens) (UniProt P04150); test: Activity at GR (unknown origin); how it was run: as §3
T5 sequence (whole entry): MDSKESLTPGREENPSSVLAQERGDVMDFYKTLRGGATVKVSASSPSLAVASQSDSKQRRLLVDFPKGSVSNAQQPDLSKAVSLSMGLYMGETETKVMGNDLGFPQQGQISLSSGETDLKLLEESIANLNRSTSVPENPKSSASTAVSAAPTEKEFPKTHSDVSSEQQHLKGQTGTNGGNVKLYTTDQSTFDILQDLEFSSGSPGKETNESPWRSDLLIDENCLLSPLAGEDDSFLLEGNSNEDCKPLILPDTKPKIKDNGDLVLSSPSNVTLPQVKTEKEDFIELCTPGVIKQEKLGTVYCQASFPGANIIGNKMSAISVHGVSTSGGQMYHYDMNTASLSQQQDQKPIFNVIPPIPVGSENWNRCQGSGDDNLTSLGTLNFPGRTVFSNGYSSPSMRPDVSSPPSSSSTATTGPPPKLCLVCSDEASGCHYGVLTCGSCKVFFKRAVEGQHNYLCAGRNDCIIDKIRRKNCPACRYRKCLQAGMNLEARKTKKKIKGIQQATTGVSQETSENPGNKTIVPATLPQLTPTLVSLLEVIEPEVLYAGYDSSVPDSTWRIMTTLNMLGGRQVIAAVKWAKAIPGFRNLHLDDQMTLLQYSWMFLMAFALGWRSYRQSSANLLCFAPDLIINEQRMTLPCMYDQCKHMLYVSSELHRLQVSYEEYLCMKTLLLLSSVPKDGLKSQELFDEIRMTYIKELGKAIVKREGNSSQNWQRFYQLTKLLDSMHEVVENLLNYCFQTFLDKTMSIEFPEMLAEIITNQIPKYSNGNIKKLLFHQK

[29] = organism: Homo sapiens; test: Activity at LXR (unknown origin); how it was run: as §3

Cytochrome P450 2C19, sequence (P33261 whole entry): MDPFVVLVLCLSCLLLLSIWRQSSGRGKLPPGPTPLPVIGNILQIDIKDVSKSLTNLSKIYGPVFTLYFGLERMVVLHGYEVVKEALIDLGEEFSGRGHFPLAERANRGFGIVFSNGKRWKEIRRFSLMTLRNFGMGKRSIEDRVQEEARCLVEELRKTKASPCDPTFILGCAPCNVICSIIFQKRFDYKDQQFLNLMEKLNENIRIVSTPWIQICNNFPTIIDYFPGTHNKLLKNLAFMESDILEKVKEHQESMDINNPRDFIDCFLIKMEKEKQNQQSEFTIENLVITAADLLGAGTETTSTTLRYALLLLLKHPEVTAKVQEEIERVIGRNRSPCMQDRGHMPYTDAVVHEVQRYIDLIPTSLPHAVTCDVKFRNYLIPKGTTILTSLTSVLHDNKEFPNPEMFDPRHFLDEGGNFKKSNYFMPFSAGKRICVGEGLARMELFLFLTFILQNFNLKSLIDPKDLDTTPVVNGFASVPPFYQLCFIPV
Voltage-gated inwardly rectifying potassium channel KCNH2, sequence (Q12809 whole entry): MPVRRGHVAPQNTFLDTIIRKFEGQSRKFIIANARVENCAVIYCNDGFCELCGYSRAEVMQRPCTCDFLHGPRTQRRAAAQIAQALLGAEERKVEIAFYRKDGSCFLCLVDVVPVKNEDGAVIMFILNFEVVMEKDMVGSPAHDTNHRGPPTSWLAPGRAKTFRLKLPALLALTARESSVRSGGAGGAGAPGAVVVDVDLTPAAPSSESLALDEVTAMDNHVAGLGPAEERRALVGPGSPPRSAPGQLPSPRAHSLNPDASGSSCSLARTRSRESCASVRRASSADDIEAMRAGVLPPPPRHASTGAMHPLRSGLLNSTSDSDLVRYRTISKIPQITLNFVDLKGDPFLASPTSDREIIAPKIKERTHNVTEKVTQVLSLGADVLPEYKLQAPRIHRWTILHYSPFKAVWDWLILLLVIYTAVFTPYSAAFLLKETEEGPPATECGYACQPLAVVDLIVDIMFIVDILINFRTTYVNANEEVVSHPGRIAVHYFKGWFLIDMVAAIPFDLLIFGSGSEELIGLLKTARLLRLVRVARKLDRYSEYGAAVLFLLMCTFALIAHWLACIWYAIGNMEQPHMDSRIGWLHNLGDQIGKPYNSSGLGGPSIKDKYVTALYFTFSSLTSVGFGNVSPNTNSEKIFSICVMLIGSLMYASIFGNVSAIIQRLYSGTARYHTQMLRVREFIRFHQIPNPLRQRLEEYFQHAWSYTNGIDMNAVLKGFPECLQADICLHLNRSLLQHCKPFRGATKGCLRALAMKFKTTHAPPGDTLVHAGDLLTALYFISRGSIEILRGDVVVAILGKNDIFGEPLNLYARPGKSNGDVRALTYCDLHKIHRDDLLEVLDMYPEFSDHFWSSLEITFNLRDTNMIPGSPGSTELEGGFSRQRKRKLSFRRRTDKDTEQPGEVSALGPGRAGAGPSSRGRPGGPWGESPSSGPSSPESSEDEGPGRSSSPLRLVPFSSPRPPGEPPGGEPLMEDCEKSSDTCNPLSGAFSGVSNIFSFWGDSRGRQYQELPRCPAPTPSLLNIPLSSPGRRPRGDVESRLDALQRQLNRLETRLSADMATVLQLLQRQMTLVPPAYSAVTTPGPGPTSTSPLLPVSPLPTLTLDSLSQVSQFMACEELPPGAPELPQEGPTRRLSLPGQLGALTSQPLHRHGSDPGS
Kynurenine 3-monooxygenase, sequence (O88867 whole entry): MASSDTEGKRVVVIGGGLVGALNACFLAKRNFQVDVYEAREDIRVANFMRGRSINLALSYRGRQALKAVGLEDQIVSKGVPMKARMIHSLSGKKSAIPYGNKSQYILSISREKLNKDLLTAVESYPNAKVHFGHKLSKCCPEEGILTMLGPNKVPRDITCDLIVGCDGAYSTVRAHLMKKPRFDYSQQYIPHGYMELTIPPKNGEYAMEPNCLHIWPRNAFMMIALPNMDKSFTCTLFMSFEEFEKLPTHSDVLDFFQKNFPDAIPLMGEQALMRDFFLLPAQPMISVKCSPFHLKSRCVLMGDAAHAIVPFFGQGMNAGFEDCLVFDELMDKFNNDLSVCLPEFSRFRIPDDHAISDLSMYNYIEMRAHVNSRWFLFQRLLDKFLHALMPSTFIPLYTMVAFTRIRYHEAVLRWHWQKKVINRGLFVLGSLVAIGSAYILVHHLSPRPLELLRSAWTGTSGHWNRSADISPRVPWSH

Compound: N#Cc1c(-c2cccs2)nc(SCc2cccc(-c3noc(C(F)(F)F)n3)c2)[nH]c1=O
IC50 [1]: 3350 nM

Compound: O=C(O)C1CC1C(=O)c1ccc(Cl)c(Cl)c1 (stereo not given)
IC50 [2]: 20 nM

Compound: N#Cc1c(-c2cccs2)nc(SCc2cccc(C(=O)NO)c2)[nH]c1=O
IC50 [1]: 1750 nM

Compound: Cc1nc(SCc2cccc(C(=O)O)c2)[nH]c(=O)c1C#N
IC50 [1]: 1900 nM

Compound: N#Cc1c(-c2ccccc2)nc(SCc2ccccc2)[nH]c1=O
IC50 [1]: 4450 nM

Compound: N#Cc1c(-c2cccs2)nc(SCc2cccc(-c3nnn[nH]3)c2)[nH]c1=O
Activity [22]: inactive
Activity [23]: inactive
Activity [24]: inactive
Activity [25]: inactive
Activity [26]: inactive
inhibition [27]: Active
Activity [28]: inactive
Activity [29]: inactive

Compound: N#Cc1c(Cl)nc(SCc2cccc(C(=O)O)c2)nc1-c1ccccc1
IC50 [1]: 316 nM

Compound: O=C(O)c1cccc(CSc2nc(-c3ccccc3)cc(=O)[nH]2)c1
IC50 [1]: 1050 nM

The next lines start with results.

IC50 [1]: 89 nM
Compound: N#Cc1c(C2CCCCC2)nc(SCc2cccc(C(=O)O)c2)[nH]c1=O

IC50 [1]: 99 nM
Compound: O=C(O)c1cccc(CSc2nc(-c3ccccc3)c(Br)c(=O)[nH]2)c1

IC50 [1]: 45 nM
Compound: N#Cc1c(-c2ccccc2)nc(SCc2cccc(C(=O)O)c2)[nH]c1=O

IC50 [1]: 151 nM
Compound: O=C(O)c1cccc(CSc2nc(-c3ccccc3)c(Cl)c(=O)[nH]2)c1

IC50 [1]: 3 nM
Drug uptake [3]: Not Active
clearance [4]: 1.2 mL/min/kg
half-life [5]: 4.02 h
AUC(0-t) at 8 h [6]: 1620 ng·h/mL
AUC(0-t) at 8 h [7]: 2830 ng·h/mL
bioavailability [9]: 2.3%
Activity [10]: Not Active
Papp A→B at 1.5 h, 3 µM [11]: 0.584 ×10⁻⁶ cm/s
solubility at 24 h [12]: 1000 µg/mL (≈ 2540 µM)
Tmax [13]: 2 h
IC50 [14]: 100 nM
Vd [15]: 0.306 L/kg
AUC(0-t) at 24 h [17]: 6900 ng·h/mL
Cmax [19]: 255 ng/mL
Drug uptake [20]: Not Active
AUC(0-t) at 8 h [21]: 4290 ng·h/mL
Compound: N#Cc1c(-c2cccs2)nc(SCc2cccc(-c3nn[nH]n3)c2)[nH]c1=O
inhibition (INH) [8]: Not Active
Activity [16]: Non-Toxic
Activity [18]: Non-Toxic

IC50 [1]: 20 nM
Compound: N#Cc1c(-c2cccs2)nc(SCc2cccc(C(=O)O)c2)[nH]c1=O
